Screening data from PubChem BioAssay.
Rows were chosen to be rich in hits. Some 3.4% of all compounds tested hit in one or more screens of this group.
Efa HMGR inh – inhibitors of E. faecalis class II HMGR, primary screen, biochemical, Enterococcus faecalis. AID 1066, 2008. HMG-CoA reductase (Enterococcus faecalis, mvaE). purified E. faecalis HMGR, NADPH absorbance 340 nm kinetic. 0.41% of 190,000 active. inhibition, % at 10 µM;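 active means inhibition above a set limit, the median over all tested compounds plus 3 SD, cut at about 9.5% in these data; inconclusive means no clear call, values can overlap the other calls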;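 further: enzyme runs in reverse so mevalonate oxidation gives rising NADPH absorbance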
Wee1 stabilizer – Wee1 degradation inhibitors, primary screen, cell-based, HeLa, Wee1K328M-luciferase, luminescence; Wee1-like protein kinase (Homo sapiens), P30291; HeLa Luc-Wee1K328M stability; 100% = proteasome inhibitor MG132 effect; reporter increase, % at 5 µM; 1.2% of 220,000 active; AID 1321, 2008;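 active means activation above the mean of all tested compounds plus 3 SD, set per screening run, cut at about 8.8% in these data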;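 further: cells exposed to compound for 20 h before luminescence read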
RanGTP-Imp inh – inhibitors of RanGTP-importin-beta interaction, primary screen, biochemical, FRET, CFP-Ran, YFP-importin-beta, homogeneous. Ran GTPase (GTP-bound) - importin-beta complex. AID 2216, 2009. cell-free CFP-Ran/YFP-importin-beta FRET ratio. inhibition, % (test concentration not listed). 1.1% of 300,000 active;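 active means more than half of the replicate wells show a fall in the fluorescence ratio signal beyond about 16%, limit read from the data, passing the limit was not always enough; inconclusive means exactly half of the replicate wells pass the set limit; inactive means fewer than half of replicates pass the limit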
PHOSPHO1 inh – PubChem AID 1565 | Phosphoethanolamine/phosphocholine phosphatase (Homo sapiens), Q8TCT1 | recombinant PHOSPHO1, absorbance phosphatase assay | inhibition, % at 13.3 µM | 1.1% of 290,000 active; in the data active means inhibition above about 60%
Target sequence (Q8TCT1 whole entry, looked up): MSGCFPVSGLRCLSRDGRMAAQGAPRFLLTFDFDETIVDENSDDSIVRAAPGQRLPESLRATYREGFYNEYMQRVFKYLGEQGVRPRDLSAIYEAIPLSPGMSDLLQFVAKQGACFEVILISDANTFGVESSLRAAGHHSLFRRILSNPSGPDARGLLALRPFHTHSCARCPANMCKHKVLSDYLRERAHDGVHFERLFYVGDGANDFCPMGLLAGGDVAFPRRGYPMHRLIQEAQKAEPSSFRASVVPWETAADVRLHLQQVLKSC
Runt-CBFb FRET – inhibitors of RUNX1 Runt–CBFb binding, primary screen, biochemical, FRET, Cerulean-Runt, Venus-CBFb, uHTS; AID 1496, 2009; 0.46% of 220,000 active; inhibition, % at 20 µM; Cerulean-Runt/Venus-CBFb FRET ratio 530/480, 1 h;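 active means inhibition over about 50% at 20 µM in the single-dose screen, limit read from the data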
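Buffer or medium: Tris pH 7.5 buffer with BSA. Assay system: Cerulean-labeled Runt domain protein. Amount: each fluorescent fusion protein 100 nM. Read-out basis: loss of energy transfer signal. Incubation: 1 h compound exposure, room temperature. Probe or stimulus: Venus-CBFb binding partner, 100 nM. Detection: FRET, excitation 422 nm, emission at 530 and 480 nm.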
Runt-SMMHC FRET – inhibitors of RUNX1 Runt–CBFb-SMMHC binding, primary screen, biochemical, FRET, Cerulean-Runt, Venus-CBFb-SMMHC, uHTS; Runt-related transcription factor 1 (Homo sapiens) + Core-binding factor subunit beta …; Cerulean-Runt/Venus-CBFb-SMMHC FRET ratio 530/480, 1 h; inhibition, % at 20 µM; 0.74% of 220,000 active;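 active means mean inhibition across duplicate retests at 20 µM reaching about 50%, limit read from the data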;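 further: inhibitors lower the FRET ratio by blocking Runt binding to CBFb-SMMHC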
Each line names hits and unclear results; the compound was inactive in the other large screens.

O=C(CSc1ncccn1)NCc1ccc2c(c1)OCO2	none (no result: Efa HMGR inh, Wee1 stabilizer, Runt-CBFb FRET, Runt-SMMHC FRET)
Cc1ccc(S(=O)(=O)c2cc3ccc(O)cc3oc2=O)cc1C	RanGTP-Imp inh 132 (no result: Efa HMGR inh, Wee1 stabilizer, Runt-CBFb FRET, Runt-SMMHC FRET)
O=C(CCNC(=O)C1CCN(S(=O)(=O)c2ccccc2)CC1)NCc1ccncc1	none (no result: Efa HMGR inh, Wee1 stabilizer, Runt-CBFb FRET, Runt-SMMHC FRET)
CCO[C@@H]1OC(C(N)=O)=C[C@H](c2ccc(C(F)(F)F)cc2)[C@H]1CCCO	RanGTP-Imp inh 24
C=CCN=C1S/C(=C/c2cccc([N+](=O)[O-])c2)C(=O)N1CC=C	Wee1 stabilizer 9.9 (no result: Efa HMGR inh)
Cn1c(N/N=C/c2c[nH]c3ccccc23)nc2ccccc21	none
CCOC(=O)c1cc(S(=O)(=O)N2CCN(Cc3ccccc3)CC2)cn1C	none (no result: Efa HMGR inh, Wee1 stabilizer, Runt-CBFb FRET, Runt-SMMHC FRET)
CC1CN(c2cnn(C(C)C)c(=O)c2Cl)CC(C)O1 (stereo unspecified)	none (no result: Efa HMGR inh, Wee1 stabilizer, Runt-CBFb FRET, Runt-SMMHC FRET)
COCCCn1c(C(=O)N2CC(C)OC(C)C2)cc2c(=O)n3ccccc3nc21 (stereo unspecified)	none (no result: Efa HMGR inh, Wee1 stabilizer, Runt-CBFb FRET, Runt-SMMHC FRET)
CC(NS(=O)(=O)CCNC(=O)c1ccccc1)c1ccccc1 (stereo unspecified)	none (no result: Efa HMGR inh, Wee1 stabilizer, PHOSPHO1 inh, Runt-CBFb FRET, Runt-SMMHC FRET)
CCCc1c(C)nn(-c2ncccc2[N+](=O)[O-])c1C	PHOSPHO1 inh 60
O=C(O)CCSc1nc2ccc(Br)cc2[nH]1	PHOSPHO1 inh 66.3
O=C(Nc1cc(Cl)cc(Cl)c1)C1CCCC1	none (no result: Efa HMGR inh, Wee1 stabilizer, Runt-CBFb FRET, Runt-SMMHC FRET)
CC(C)(C)c1ccc(C(=O)NCC(=O)OCCN2C(=O)c3ccccc3C2=O)cc1	none (no result: Efa HMGR inh, Wee1 stabilizer, PHOSPHO1 inh, Runt-CBFb FRET, Runt-SMMHC FRET)
Cc1ccc(-n2nc3c(=O)n(CCCC(=O)NCc4ccco4)nc(C)c3c2C)cc1	PHOSPHO1 inh 64 (no result: Efa HMGR inh, Wee1 stabilizer, Runt-CBFb FRET, Runt-SMMHC FRET)
O=C(N[C@@H](Cc1c[nH]c2ccccc12)C(=O)O)C1CCN(S(=O)(=O)c2cccs2)CC1	none (no result: Efa HMGR inh, Wee1 stabilizer, Runt-CBFb FRET, Runt-SMMHC FRET)
CCOC(=O)C1CCN(S(=O)(=O)c2cccc(-c3cn4cccc(C)c4n3)c2)CC1	none (no result: RanGTP-Imp inh)
CCN(CC)S(=O)(=O)c1ccc(S(=O)(=O)N2CCCC2)cc1	Efa HMGR inh 9.9 (no result: Runt-CBFb FRET, Runt-SMMHC FRET)
CCN(Cc1ccccc1)C(=O)CN1C(=O)COc2ccc(S(=O)(=O)NC3CCCC3)cc21	PHOSPHO1 inh 63 (no result: Efa HMGR inh, Wee1 stabilizer, Runt-CBFb FRET, Runt-SMMHC FRET)
CC(=Nc1cccc(O)c1)c1sc2ccccc2c1O	RanGTP-Imp inh 29
COC(=O)C1=C(C)NC2=C(C(=O)CC(C)(C)C2)C1c1ccccn1 (stereo unspecified)	Runt-CBFb FRET 70, Runt-SMMHC FRET 123
Cc1ccc(NC(=O)CSc2nnc(Cc3ccccc3)o2)cc1	Wee1 stabilizer 10.7
COc1cccc2oc3ccc(C#CC4(N)CCCCC4)cc3c(=O)c12	none (no result: Efa HMGR inh, Wee1 stabilizer, Runt-CBFb FRET, Runt-SMMHC FRET)
Cc1ccc2c(c1)cc1c(=O)n(CC(=O)NCCCc3ccccc3)nc(C)n12	none (no result: Efa HMGR inh, Wee1 stabilizer, Runt-CBFb FRET, Runt-SMMHC FRET)
CCCCN(CC)C(=O)c1cc2cc3ccc(OC)cc3nc2o1	RanGTP-Imp inh 58.6
N/C(=N\O)c1cn(Cc2ccccc2Cl)c2ccccc12	none (no result: Efa HMGR inh, Wee1 stabilizer, Runt-CBFb FRET, Runt-SMMHC FRET)
CC(C)Oc1ccc(N2CC(C(=O)NC3=NCCS3)CC2=O)cc1 (stereo unspecified)	PHOSPHO1 inh 64
CCN(Cc1cc(=O)n2cc(Cl)c(C)c(Cl)c2n1)Cc1nc2ccccc2c(=O)[nH]1	Efa HMGR inh 10
O=C(NC1CCSc2ccccc21)c1ccc(F)cc1 (stereo unspecified)	none (no result: Efa HMGR inh, Wee1 stabilizer, Runt-CBFb FRET, Runt-SMMHC FRET)
Cc1ccc(NC(=O)C2CCN(S(=O)(=O)c3cccs3)CC2)c(O)c1	PHOSPHO1 inh 62.4 (no result: Efa HMGR inh, Wee1 stabilizer, Runt-CBFb FRET, Runt-SMMHC FRET)
